The species named for series [1] is Homo sapiens. The experiment in a line: Selectivity ratio of Ki for human prostanoid TP receptor to Ki for human prostanoid EP4.
The nature of series [2]: Half life in rat at 20 mg/kg, po and 5 mg/kg, iv. Type of series: ADME, organism-based. As to conditions: in vivo. The procedure, abridged:
(§1)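 Rat pharmacokinetics with potassium salts, given 20 mg/kg orally in 0.5% methocel and 5 mg/kg intravenously in 60% PEG 200. Half-life, oral bioavailability and clearance derived from these dosings.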

For series [3], the system named is Rattus norvegicus. The experiment in a line: Antiinflammatory activity in rat assessed as inhibition of complete Freund's adjuvant-induced paw swelling at 0.6 mg/kg administered daily once 9 days after adjuvant challenge measured on day 18.
The nature of series [4]: Clearance in rat at 20 mg/kg, po and 5 mg/kg, iv. Type of series: ADME, organism-based. Particulars: in vivo. In a few lines:
as §1

A short description of series [5]: Bioavailability in rat at 20 mg/kg, po and 5 mg/kg, iv. Format: ADME, organism-based. Particulars: in vivo. The procedure, abridged:
as §1

The species entered for series [6] is Homo sapiens. The experiment in a line: Selectivity ratio of Ki for human prostanoid EP3 receptor to Ki for human prostanoid EP4.
For series [7], the species on record is Rattus norvegicus. The experiment in a line: Analgesic activity against carrageenan-induced mechanical hyperalgesia in rat assessed as paw withdrawal latency. Format: functional, organism-based. In a few lines:
(§2)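 Rats given carrageenan injection into the paw at t = 0 h, test article dosed at t = 2 h. At t = 3 h mechanical pressure is applied to the paw and paw withdrawal latency is recorded. Statistics by one-way ANOVA with Dunnett's test versus vehicle control.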

For series [8], the system named is Rattus norvegicus. The experiment in a line: Analgesic activity against carrageenan-induced mechanical hyperalgesia in rat assessed as paw withdrawal latency at 10 mg/kg. Format: functional. In a few lines: as §2
The nature of series [9]: Metabolic stability in rat hepatocytes assessed as parent compound remaining after 2 hrs. Type of series: ADME, cell-based, Hepatocyte. As to conditions: read-out: Stability. In a few lines:
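Incubation with rat hepatocytes for 2 h. The mixture is analysed by LC/MS for percent parent remaining and metabolite identity.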

The test system of series [10] is Rattus norvegicus. The experiment in a line: Antiinflammatory activity in rat assessed as inhibition of complete Freund's adjuvant-induced paw swelling administered daily once 9 days after adjuvant challenge measured on day 18. Type of series: functional, organism-based. In a few lines:
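Adjuvant arthritis in rats: complete Freund's adjuvant injected into the left hind paw on day 0. Dosing once daily for 9 days, starting on day 9. Secondary paw volume measured on day 18. Percent inhibition is calculated from the difference between each treated group (n = 7/group) and vehicle control; SEM reported.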

Series [11] concerns the target T1, Prostaglandin E2 receptor EP4 subtype (Homo sapiens, UniProt P35408). The experiment in a line: Antagonist activity at human prostanoid EP4 receptor expressed in HEK293 cells assessed as inhibition of PGE2-induced cAMP accumulation by scintillation proximity assay. Format: functional, cell-based. In a few lines:
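HEK293 cells expressing EP4 receptors. Antagonism is read as inhibition of PGE2-evoked rise in intracellular cAMP, reported as IC50. Agonism is read as cAMP elevation in the same cells without PGE2, reported as EC50.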

The species entered for series [12] is Homo sapiens. The experiment in a line: Selectivity ratio of Ki for human prostanoid FP receptor to Ki for human prostanoid EP4.
For series [13], the species on record is Homo sapiens. The experiment in a line: Selectivity ratio of Ki for human prostanoid DP receptor to Ki for human prostanoid EP4.
For series [14], the species on record is Homo sapiens. The experiment in a line: Selectivity ratio of Ki for human prostanoid IP receptor to Ki for human prostanoid EP4.
The species named for series [15] is Homo sapiens. The experiment in a line: Selectivity ratio of Ki for human prostanoid EP1 receptor to Ki for human prostanoid EP4.
The species named for series [16] is Homo sapiens. The experiment in a line: Selectivity ratio of Ki for human prostanoid EP2 receptor to Ki for human prostanoid EP4.
Series [17] has as its target T1, Prostaglandin E2 receptor EP4 subtype. The experiment in a line: Displacement of [3H]PGE2 from human prostanoid EP4 receptor expressed in HEK293-EBNA cells after 60 mins by scintillation counting. Format: cell-based. Background: In a radioligand displacement assay an active substance lowers the binding of a labelled ligand.
For series [18] the target is unchanged. The experiment in a line: Agonist activity at human prostanoid EP4 receptor expressed in HEK293 cells assessed as cAMP accumulation by scintillation proximity assay. Background: Cyclic AMP is a second messenger, typically raised through Gs and lowered through Gi signalling.
Series [19] can be described thus: Drug excretion in rat bile assessed as total radioactivity after 24 hrs. Format: ADME. As to conditions: in vivo.
The subject of series [20] is Hepatocyte. The experiment in a line: Oxidative metabolism in rat hepatocytes assessed as protein covalent binding per mg of protein after 2 hrs. Format: ADME, cell-based.
In series [21] the test system is Hepatocyte. The experiment in a line: Oxidative metabolism in human hepatocytes assessed as protein covalent binding per mg of protein after 2 hrs. Format: ADME, cell-based.
The species entered for series [22] is Rattus norvegicus. The experiment in a line: covalent protein labeling in rat assessed per mg of protein. As to conditions: in vivo. Format: ADME, organism-based.

Calls of active or inactive are those of the source.

T1 sequence (P35408 whole entry): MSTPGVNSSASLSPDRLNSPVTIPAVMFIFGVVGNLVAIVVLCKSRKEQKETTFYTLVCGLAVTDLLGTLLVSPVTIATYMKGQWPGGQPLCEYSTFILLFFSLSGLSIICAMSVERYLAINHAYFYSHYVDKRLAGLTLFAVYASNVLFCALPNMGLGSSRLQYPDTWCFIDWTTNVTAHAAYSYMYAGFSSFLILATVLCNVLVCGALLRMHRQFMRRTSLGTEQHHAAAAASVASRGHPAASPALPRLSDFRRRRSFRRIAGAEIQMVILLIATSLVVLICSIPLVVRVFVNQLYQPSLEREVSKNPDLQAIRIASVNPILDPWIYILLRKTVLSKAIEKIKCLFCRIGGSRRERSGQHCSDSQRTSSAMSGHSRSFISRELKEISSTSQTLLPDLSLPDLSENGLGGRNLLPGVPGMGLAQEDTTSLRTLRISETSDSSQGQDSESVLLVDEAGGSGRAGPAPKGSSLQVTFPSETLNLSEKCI

Usually half-life stands for the time needed for the level to fall by half in the phase considered. A higher half-life goes with slow decline. By IC50 is commonly meant the midpoint of a concentration-inhibition curve. What is called Ki is a measure of affinity in units of concentration, obtained from inhibition or displacement. `C[C@H](NC(=O)c1cccc2c1N(Cc1ccc(C(F)(F)F)cc1)CC2)c1ccc(C(=O)O)cc1`: the Ratio Ki in series [1], in series [6], in series [12], in series [13], in series [14] and in [15] was over 1000 each time. In [16], the Ratio Ki is over 1000. This compound also showed a half-life in series [2] of 4.1 h. Also, the inhibition entry in [3] was “Active”. Further, the clearance in series [4] amounted to 11 mL/min/kg. Further, the bioavailability in [5] worked out at 48%. The Activity result in series [7] is “Dose-dependent effect”; in series [8] it was 64%. Also, the remaining at 2 h in series [9] came out at 36%. In addition, the inhibition entry in [10] is “Dose-dependent effect”. Moreover, in series [11], the IC50 stood at 2.1 nM. The compound further returned a Ki in series [17] of 0.37 nM.
The term EC50 denotes the midpoint of the concentration-response curve. As for `C[C@H](NC(=O)c1cccc2c1N(Cc1cc(Br)cc(Br)c1)CC2)c1ccc(C(=O)O)cc1`, the Ratio Ki in series [1] is over 1000; in series [6], over 1000; in series [12] it was over 1000; in series [13], 209; in series [14] it was over 1000; in [15], over 1000. Further, the Ratio Ki in series [16] was found to be 151. For the same compound, the half-maximal effective concentration (EC50) in series [18] is 0.36 nM. For the same compound, the IC50 in series [11] is over 10000 nM. In addition, the Ki in series [17] amounted to 0.33 nM.
For the compound `C[C@H](NC(=O)c1cccc2c1N(Cc1ccc(Cl)cc1)CC2)c1ccc(C(=O)O)cc1`, the Ratio Ki in [1], in series [6], in series [12], in series [13], in series [14] and in [15] was over 1000 throughout. Besides, the Ratio Ki in [16] was over 1000. The compound further showed a half-life in series [2] of 4.7 h. Besides, the clearance in series [4] stood at 9 mL/min/kg. Also, in series [5], the bioavailability came to 102%. For the same compound, the IC50 in series [11] stood at 0.92 nM. The same compound had a Ki in [17] of 0.44 nM.
`C[C@H](NC(=O)c1cccc2c1N(Cc1cccc(C(F)(F)F)c1)CC2)c1ccc(C(=O)O)cc1`: the Ratio Ki in series [1], in [6], in series [12], in series [13], in series [14] and in [15] was over 1000 throughout. The Ratio Ki in [16] is over 1000. The EC50 in series [18] came out at 0.2 nM. Further, the IC50 in series [11] was over 10000 nM. In series [17], this compound displayed a Ki of 0.4 nM.
For the compound `C[C@H](NC(=O)c1cccc2c1N(Cc1cccc(Cl)c1)CC2)c1ccc(C(=O)O)cc1`, the Ratio Ki in series [1], in series [6], in series [12], in [13], in [14] and in series [15] was over 1000 in each case. Further, the Ratio Ki in series [16] worked out at 595. For the same compound, in [2], the half-life was 4.4 h. Also, in [4], the clearance is 26 mL/min/kg. In addition, in series [5], the bioavailability amounted to 65%. For the same compound, the EC50 in series [18] is 0.82 nM. In [11], the IC50 was over 10000 nM. Affinity in series [17] was put at a Ki of 0.44 nM.
Consider `[3H]c1cc2c(c(C(=O)N[C@@H](C)c3ccc(C(=O)O)cc3)c1)N(Cc1ccc(C(F)(F)F)cc1)CC2`, for which the Activity is 86% in series [19], 56 pmolequiv/mg in [20], 28 pmolequiv/mg in series [21] and 5 pmol in series [22].

(Values after ChEMBL document CHEMBL1641558, “A novel series of potent and selective EP(4) receptor ligands: facile modulation of agonism and antagonism” (Bioorg Med Chem Lett, 2011).)
